# This is a sample that favours compounds with a hit; in the whole collection about 2.1% have one here.
# SMARCA2 activ = activators of SMARCA2 function; MG213 cells, MMTV-luciferase reporter, dexamethasone, overnight; activation, % at 9.1 µM; hit rate 1% among 370,000; in the data active means activation above about 7.8%;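 further: 0% = vehicle wells and 100% = reference activator wells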
# MC4R barr agon = human MC4R agonism via beta-arrestin. activation, % at 8.9 µM. hit rate 0.98% among 360,000. P32245. U2OS MC4R beta-arrestin complementation, luminescence; percent of melanotan II response, DMSO zero. AID 540308;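 active means activation above a per-plate cutoff, the mean activation of sample wells on that plate plus 3 SD, cut at about 8% in these data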
# Target sequence (P32245 whole entry, looked up): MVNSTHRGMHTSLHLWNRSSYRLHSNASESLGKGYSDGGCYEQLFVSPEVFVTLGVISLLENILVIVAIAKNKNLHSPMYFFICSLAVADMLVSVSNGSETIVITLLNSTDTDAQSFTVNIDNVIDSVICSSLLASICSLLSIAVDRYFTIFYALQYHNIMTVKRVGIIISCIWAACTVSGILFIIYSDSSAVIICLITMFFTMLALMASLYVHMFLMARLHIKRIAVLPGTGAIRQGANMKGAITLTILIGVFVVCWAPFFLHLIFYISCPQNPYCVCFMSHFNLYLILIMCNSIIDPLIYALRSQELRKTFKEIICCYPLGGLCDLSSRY
# MC4R antag cAMP = blocks human MC4R cAMP signaling. P32245. MC4R-expressing cells, MTII-stimulated cAMP, LANCE TR-FRET. inhibition, % at 6.5 µM. hit rate 0.48% among 360,000. AID 540295;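 active means inhibition above its plate's cutoff, the mean of tested wells on that plate plus 3 SD, cut at about 29% in these data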;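 further: 0% = Melanotan II alone and 100% = Melanotan II plus saturating MCL0020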
#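 material = U2OS cells stably expressing human melanocortin 4 receptor (MC4R) | also added = Melanotan II challenge | dosing = single nominal compound dose of 6.5 µM | detection = TR-FRET with Eu-cAMP and labeled anti-cAMP, 671 nm | replication = singlicate | timing = compound 30 min, challenge 1 h, detection 1 h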
# F508del corr = CFTR F508del correction in bronchial cells. CFBE cells, YFP halide quenching; stimulated with forskolin plus potentiator P3; % fluorescence drop versus neutral controls. activity (quench increase), % at 7.58 µM. hit rate 0.36% among 350,000. AID 720511;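 active means mean added fluorescence quench of at least 8% versus neutral control, with both replicates also reaching 8%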;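 further: cells transiently co-express mutant CFTR-F508del with the halide-sensitive YFP; corrector assay measuring rescue of mutant channel to the surface after 24 h compound exposure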
# Numbers without * were called inactive; / = no result shown; ! = not active in a repeat.
SMILES,SMARCA2 activ,MC4R barr agon,MC4R antag cAMP,F508del corr
COc1ccc(-c2cccc(C(=O)Nc3ccc(C)cc3)c2)cc1,-1,8.6*,1,/
C[C@H](CO)N1C[C@H](C)[C@@H](CN(C)Cc2ccc3c(c2)OCO3)Oc2ccc(NC(=O)CCN3CCOCC3)cc2CC1=O,/,/,/,-2
Cc1ccc(NC(=S)N/N=C/c2c(C)nn(-c3ccccc3)c2N2CCCC2)cc1,0,8.6*,12,0
c1ccc(CNc2nc(NCc3ccccc3)c3ccccc3n2)cc1,/,8.6*,4,/
O=C(C(=O)N1CCN(c2cccc(Cl)c2)CC1)c1c[nH]c2ccccc12,-1,8.5*,1,-1
O=C(C[C@H]1CC[C@H]2[C@@H](COC[C@H](O)CN2C(=O)c2cccnc2)O1)NCc1ccc(-c2ccccc2)cc1,/,/,/,-3
Cc1cc(C)cc(-n2c(C)cc(/C=N/NC(=O)c3ccncc3)c2C)c1,-4,-1,3,-2
Cc1cc2oc(C(=O)NCCc3ccc(S(N)(=O)=O)cc3)cc(=O)c2cc1C,0,0,-1,-1
CN(C[C@@H]1N[C@H](CO)[C@H]1c1ccccc1)C(=O)c1ccccn1,/,/,/,8.6*
O=C(Cc1ccc(Br)cc1)NCc1ccccc1,2,-1,-18,20*
C#CCOCCOCCOCCNc1nc(N2CCN(C(=O)CCCCCCCCCCNC(=O)Cn3cc(C[C@@H](C)O)nn3)CC2)nc(N2CCN(C(=O)CCCCCCCCCCNC(=O)[C@H](CCCN=C(N)N)n3cc(C[C@@H](C)CC)nn3)CC2)n1,/,-2,42*,/
C=CCN1C(=O)[C@@]2(O[C@@H](CCn3cc([C@H](O)c4ccccc4)nn3)[C@H]([Si](C)(C)c3ccc(OC)cc3)[C@H]2C)c2cc(N3CCOC3=O)ccc21,/,/,/,12*
Cc1ccc(C)c(N2CCN(S(=O)(=O)c3ccc(-c4ccc(=O)[nH]n4)o3)CC2)c1,-4,11*,0,-1
O=C(COC(=O)CCc1nc2ccccc2n1-c1ccccc1)Nc1cccc(Cl)c1,-2,4,-4,/
Cc1ccc(-c2nn(-c3ccccc3)cc2C(=O)N2CCN(c3ccccn3)CC2)cc1,2,-1,-1,15*
O=C(N/N=C/c1cc(Cl)ccc1O)c1ccccc1Br,1,2,-4,/
CO[C@H]1CN(C)C(=O)c2cc(NC(C)=O)ccc2OC[C@@H](C)N(Cc2ccccc2C(=O)O)C[C@H]1C,/,/,/,1
C[C@H]1CN([C@@H](C)CO)C(=O)c2cc(NC(=O)CCC(F)(F)F)ccc2O[C@@H]1CN(C)Cc1ccccc1,/,/,/,-1
CC(=O)N[C@@H]1CC[C@H](CC(=O)NCC2CCCCC2)O[C@H]1CO,/,/,/,-2
O=C(CCCCn1c(=O)c2ccccc2n(CC(=O)Nc2ccc(F)cc2)c1=O)NCc1ccco1,0,0,16,/
FC(F)(F)c1cccc(Sc2cc(C(F)(F)F)nc(-c3ccccn3)n2)c1,4,9.1*,12,/
C/C(=N\O)c1sc(-c2ccccc2)nc1C,7.9*,1,-10,/
CC1CN(S(=O)(=O)c2cccc(C(=O)Nc3cc(Cl)ccc3N3CCOCC3)c2)CC(C)O1 (configuration not stated),2,-4,15,20*
Cc1cc(C)c2nc(Cl)c(CN(Cc3ccco3)C(=O)Nc3ccccc3C)cc2c1,3,-3,-20,11*
CN(C)CC(=O)N1[C@@H](CO)[C@@H](c2ccccc2)C12CN(C(=O)C1CCCC1)C2,/,/,/,-2
SMILES,SMARCA2 activ,MC4R barr agon,MC4R antag cAMP,F508del corr
COc1ccc(C2=NOC(C(=O)NCc3ccccc3)C2)cc1 (configuration not stated),/,0,-24,11*
COc1ccc2c3c([nH]c2c1)[C@H](CO)N(S(C)(=O)=O)CC31CCN(Cc2cccc(F)c2)CC1,/,/,/,8.3*
COc1ccc(CN(C)C[C@@H]2OCCCC[C@@H](C)Oc3ccc(NC(=O)NC(C)C)cc3C(=O)N([C@@H](C)CO)C[C@@H]2C)cc1,/,/,/,-1
Cc1ccc(C)c(OCCC(=O)OCC(=O)NCc2ccccc2)c1,-1,-3,0,1
CCOC(=O)Cn1c(=NC(=O)c2cc(-c3cccs3)nc3ccccc23)sc2cc(S(N)(=O)=O)ccc21,-1,5,15,/
COC(=O)CSc1nc2ccc(NC(=O)CSc3nnnn3Cc3ccccc3)cc2s1,-1,0,-8,/
Cc1cc(C)c(S(=O)(=O)N2CCN(C(=O)c3cc4ccccc4o3)CC2)c(C)c1,-2,1,4,-4
C/C(N)=C(/C#N)C(=O)COC(=O)c1cc(-c2ccc(Br)cc2)nc2ccccc12,-4,8.4*!,24,-4
COc1cccc(NC(=O)N[C@@H]2C=C[C@H](CC(=O)N3CCCCC3)O[C@H]2CO)c1,/,/,/,0
CO[C@H]1CN(C)C(=O)c2cc(NS(=O)(=O)c3cn(C)cn3)ccc2OC[C@@H](C)N(CC2CC2)C[C@H]1C,/,/,/,3
Cc1cc(C)cc(Cn2cc(CN3CC(N4CCCC4)CS3(=O)=O)nn2)c1 (configuration not stated),-4,/,/,-1
CCNC(=O)C[C@H]1CC[C@H]2[C@@H](COc3ccc(NC(=O)c4cccc(OC)c4)cc3C(=O)N2C)O1,/,/,/,2
O=C(COC(=O)c1ccccc1O)NCCC1=CCCCC1,3,3,10,-5
C[C@@H]1CN([C@H](C)CO)C(=O)Cc2cc(NC(=O)c3ccncc3)ccc2O[C@@H]1CN(C)C(=O)NC1CCCCC1,/,/,/,3
CCOC(=O)C1=C(c2ccccc2)NC(=O)NC1c1ccc(O)c(Cl)c1 (configuration not stated),-1,52*,9,3
CCCCCc1c2c(cc(O)c1C(=O)O)OC(=O)c1cc(C(=O)CCCC)c(OC)cc1O2,0,7,19,-2
Cc1ccc(-c2onc3ccc(C(=O)/C=C/N(C)C)cc23)cc1,2,-1,6,0
CC(=O)Nc1ccc2c(c1)nc1n2CCSC1,2,-1,0,/
COc1cc(C(=O)Nc2ccccc2C(=O)Nc2ccccn2)cc(OC)c1OC,0,1,-12,13*
COC(=O)c1ccc2c(=O)[nH]c(COC(=O)c3[nH]c(C)c(C(C)=O)c3C)nc2c1,0,-1,24,0
O=C(Nc1ccc(Cl)c([N+](=O)[O-])c1)c1ccc(NCCCN2CCOCC2)c([N+](=O)[O-])c1,-1,20*,5,/
CCCNC(=O)C[C@H]1CC[C@@H]2[C@H](COc3ccc(NS(=O)(=O)CC)cc3C(=O)N2C)O1,/,/,/,-1
CO[C@@H]1CN(C)C(=O)c2ccc(NC(C)=O)cc2OC[C@@H](C)N(Cc2ccccc2C(=O)O)C[C@H]1C,/,/,/,3
Cc1ccc(/C=C/C(=O)OCC(=O)N2CC(=O)Nc3ccccc32)o1,0,1,-13,2
O=C(CCCc1nc2ccccc2s1)NC(c1ccccc1)c1ccccc1,7.9*,7,0,/
O=C1Nc2ccc(Cl)cc2C(=O)C1(F)c1ccccc1 (configuration not stated),-2,1,16,1
CCOC(=O)c1cc(NC(=O)c2cc(C)on2)cc(C(=O)OCC)c1,0,31*,-1,/
CCC(=O)N[C@@H]1CC[C@H](CC(=O)NCCN2CCCCC2)O[C@@H]1CO,/,/,/,-2
COc1cc(/C=N\NC(=O)c2ccc(C)nc2)ccc1OC(=O)c1cccc(F)c1,-3,9.1*,6,-1

# Compound activity deposited in PubChem by several laboratories.
